Assay results reported in PMC8301577 (Clinical and Translational Science, 2021).
Values joined by “and” are separate entries in the source; they are usually repeats but may differ in a detail not shown here. Equal values may be shown once. “Also recorded” adds a separate entry of the source.

Experiments:
[1] = cited from earlier work
[2] = Stability of QC samples in human plasma; type: physicochemical; details: autosampler 4°C for 48 h or 3 successive freeze (−20°C) and thaw cycles
In short: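 Plasma QC samples held both analytes at 30, 300 and 1000 pg/ml, five replicates each. They were extracted by solid phase with deuterated internal standards and quantified by LC-MS/MS. Processed samples were tested after 48 h in the autosampler at 4°C, and QC samples after three freeze (−20°C)/thaw cycles, following FDA bioanalytical validation guidance.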

CES1 G143E = details: cells transfected with the variant; cited from earlier work
Single-dose = type: in vivo, human; details: for CL: single oral dose 1 mg trandolapril, mean
healthy volunteers = assay: Single-dose; type: in vivo, human
In short: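 Healthy non-smoking volunteers (8 CES1 G143E heterozygotes, 11 noncarriers) fasted overnight, then took a single 1 mg oral test compound dose with 240 ml water and fasted until 4 h post-dose. The maximal post-dose reduction was taken; mean ± SD.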

ACE = details: cited from earlier work
[3] = G/E, individual subjects (n=8), single oral dose 1 mg
[4] = G/G, individual subjects (n=11), single oral dose 1 mg
[5] = Mean ± SD (G/E), n=8, single oral dose 1 mg
[6] = Mean ± SD (G/G), n=11, single oral dose 1 mg

CCOC(=O)[C@H](CCc1ccccc1)N[C@@H](C)C(=O)N1CCC[C@H]1C(=O)O [enalapril]
difference of PK parameters between G143E carriers and controls ([1]; Danish volunteers, 6 carriers and 16 noncarriers): no significant difference

CCOC(=O)[C@H](CCc1ccccc1)N[C@@H](C)C(=O)N1[C@H](C(=O)O)C[C@H]2CCCC[C@@H]21 [Trandolapril]
stability of processed and QC samples [2]: stable
catalytic activity of CES1 G143E on trandolapril activation (CES1 G143E): abolished; also recorded: completely impaired
CL (Single-dose; CES1 143G/E (n=8)): 1027.58 L/h
CL (Single-dose; CES1 143G/G (n=11)): 893.90 L/h
DBP Max reduction (healthy volunteers; [3]): 10 and 11 and 3 and 15 and 21 and 6 and 13
Heart rate Max reduction (healthy volunteers; [3]): 20 and 11 and 17 and 7 and 3 and 4 and 18
SBP Max reduction (healthy volunteers; [3]): 11 and 12 and 6 and 5 and 4 and 33
DBP Max reduction (healthy volunteers; [4]): 19 and 23 and 8 and 30 and 5 and 14 and 7 and 15 and 13
Heart rate Max reduction (healthy volunteers; [4]): 3 and −1 and 6 and 24 and 4 and −3 and 7 and 10 and 30 and 9
SBP Max reduction (healthy volunteers; [4]): 32 and 23 and 10 and 16 and 12 and 7 and 5 and 11
DBP Max reduction (healthy volunteers; [5]): 12 ± 6
Heart rate Max reduction (healthy volunteers; [5]): 12 ± 7
SBP Max reduction (healthy volunteers; [5]): 11 ± 9
DBP Max reduction (healthy volunteers; [6]): 15 ± 7
Heart rate Max reduction (healthy volunteers; [6]): 9 ± 10
SBP Max reduction (healthy volunteers; [6]): 14 ± 8
average maximum reduction of SBP in carriers less than in noncarriers (healthy volunteers; abstract, not statistically significant): ~ 22%
changes in heart rate after trandolapril administration (healthy volunteers; noncarrier and carrier group): no significant changes
time of maximal reduction of SBP and DBP after dosing (healthy volunteers; noncarrier group, single oral dose 1 mg): 6 to 8 h
maximum reduction of DBP in carrier group as percent of noncarrier group (healthy volunteers; p = 0.26, not statistically significant): 80.0%
maximum reduction of SBP in carrier group as percent of noncarrier group (healthy volunteers; p = 0.54, not statistically significant): 78.6%

CCOC(=O)[C@H](CCc1ccccc1)N[C@@H](C)C(=O)N1Cc2ccccc2C[C@H]1C(=O)O [quinapril]
impact of G143E on PKs ([1]; Finnish subjects, carriers = 10, noncarriers = 12): no significant impact

C[C@H](N[C@@H](CCc1ccccc1)C(=O)O)C(=O)N1[C@H](C(=O)O)C[C@H]2CCCC[C@@H]21 [Trandolaprilat, trandolaprilat]
stability of processed and QC samples [2]: stable
decrease of Cmax in G143E carriers relative to noncarriers (Single-dose; 1 mg oral trandolapril, p = 0.17, not statistically significant): 20%
decrease of AUC0–72 h in G143E carriers relative to noncarriers (Single-dose; 1 mg oral trandolapril, p = 0.33, not statistically significant): 15%
CL (Single-dose; CES1 143G/E (n=8)): 9.96 L/h
CL (Single-dose; CES1 143G/G (n=11)): 12.20 L/h
Tmax (Single-dose; human, plasma, po, 1 mg): 6.7 h
potency at inhibiting ACE relative to parent compound trandolapril (ACE): approximately eight times more potent

C[C@H](N[C@@H](CCc1ccccc1)C(=O)O)C(=O)N1CCC[C@H]1C(=O)O [enalaprilat]
decrease of AUC0‐∞ in G143E carriers ([1]; Finnish subjects, carriers = 10, noncarriers = 12, p = 0.049): 20%

COC(=O)C(c1ccccc1)C1CCCCN1 (centres unmarked) [methylphenidate]
mean AUC0‐∞ higher in G143E carriers than in controls ([1]; Danish volunteers, 6 carriers and 16 noncarriers, p < 0.0001): 152.4%
